Reference: PMC6219460 (SLAS discovery : advancing life sciences R & D, 2017)
Read-outs that look alike come from different tables or passages of the source.

Columns and labels:
human CB2 receptor [1] = target: T1, human CB2 receptor (Homo sapiens, UniProt P34972); assay: [35S]GTPγS binding assay, HEK293 membranes expressing CB2; assay type: biochemical; conditions: 10 μM GDP
Summary of the method: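 HEK293 membranes expressing recombinant human CB2 (8 µg/well) were incubated with 0.1 nM [35S]GTPγS, 10 µM GDP, 0.1% (w/v) BSA and test compound (typically 1 nM–10 µM) in 50 mM Tris-HCl pH 7.4, 3 mM MgCl2, 0.2 mM EGTA, 100 mM NaCl. Nonspecific binding was set with 10 µM unlabeled GTPγS. Reactions were stopped by filtration. Duplicates, three experiments.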

human CB1 receptor = human CB1 receptor (Homo sapiens, UniProt P21554); assay type: binding; conditions: for inhibition of [3H]CP 55,940 binding to CB1 receptors (in words): concentrations up to 10 μM
human CB2 receptor [2] = target: T1, human CB2 receptor; assay type: binding; conditions: for selectivity for CB2 versus CB1 (in words): from radioligand binding at CB2 and CB1
[3] = EC50 GTPγS binding, 0.1 nM [35S]GTPγS
[4] = read-out: log (Ki, Molar) CB1 (converted), [3H]CP 55,940 tracer at 1.5 nM
[5] = Ki (μM) CB2, [3H]CP 55,940 tracer at 1.5 nM
[6] = log (EC50, Molar) GTPγS binding CB2, 0.1 nM [35S]GTPγS

T1 sequence (P34972 whole entry): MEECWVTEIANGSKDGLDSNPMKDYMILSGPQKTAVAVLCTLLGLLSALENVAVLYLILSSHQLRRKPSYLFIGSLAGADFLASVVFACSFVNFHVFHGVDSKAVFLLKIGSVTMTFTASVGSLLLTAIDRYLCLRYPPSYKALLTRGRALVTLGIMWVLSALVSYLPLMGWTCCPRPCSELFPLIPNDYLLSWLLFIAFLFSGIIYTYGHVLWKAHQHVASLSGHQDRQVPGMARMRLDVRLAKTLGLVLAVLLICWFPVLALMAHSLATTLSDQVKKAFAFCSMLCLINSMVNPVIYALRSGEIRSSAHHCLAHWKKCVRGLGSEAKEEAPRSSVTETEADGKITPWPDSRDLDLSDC
Sequence of human CB1 receptor (P21554 whole entry): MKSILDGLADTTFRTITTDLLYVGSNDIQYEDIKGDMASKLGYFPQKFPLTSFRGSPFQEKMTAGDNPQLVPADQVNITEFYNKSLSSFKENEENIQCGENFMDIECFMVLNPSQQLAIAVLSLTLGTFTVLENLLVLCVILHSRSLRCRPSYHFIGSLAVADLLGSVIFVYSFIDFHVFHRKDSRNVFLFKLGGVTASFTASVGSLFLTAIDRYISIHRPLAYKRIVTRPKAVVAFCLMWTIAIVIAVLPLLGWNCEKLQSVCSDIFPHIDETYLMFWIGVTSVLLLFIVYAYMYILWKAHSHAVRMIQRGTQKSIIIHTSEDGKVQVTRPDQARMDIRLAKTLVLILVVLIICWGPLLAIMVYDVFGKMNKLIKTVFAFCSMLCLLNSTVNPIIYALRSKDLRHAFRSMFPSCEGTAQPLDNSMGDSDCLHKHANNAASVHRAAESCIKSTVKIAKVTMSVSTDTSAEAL

| SMILES | EC50 (human CB2 receptor [1]; [3]) | Ki (human CB1 receptor) | inhibition of [3H]CP 55,940 binding to CB1 receptors (in words) (human CB1 receptor) | Ki (human CB1 receptor; [4]) | Ki (human CB2 receptor [2]; [5]) | selectivity for CB2 versus CB1 (in words) (human CB2 receptor [2]) | EC50 (human CB2 receptor [1]; [6]) | Ki (human CB2 receptor [2]; log (Ki, Molar) CB2, [3H]CP 55,940 tracer at 1.5 nM) |
| --- | --- | --- | --- | --- | --- | --- | --- | --- |
| CC(C)c1cc(C2CCCN2C(=O)c2cc(-c3ccc4c(c3)OCO4)on2)no1 (stereo not drawn) [Compound 1, (5-(benzo[d][1,3]dioxol-5-yl)isoxazol-3-yl)(2-(5-isopropylisoxazol-3-yl)pyrrolidin-1-yl)methanone] | 500 nM | > 10000 nM | no measurable inhibition | > 10000 nM | 2.3 µM | selectively bind CB2 receptors | – | – |
| c1ccc(Nc2nc3ccccc3nc2Nc2ccccc2)cc1 [Compound 2, N2,N3-diphenylquinoxaline-2,3-diamine] | – | 1800 nM | – | – | 1.1 µM | only weakly selective | 501 nM | – |
| CCc1c(C)sc(NC(=O)C(Sc2ccccc2)c2ccccc2)c1C(=O)OC (stereo not drawn) [Compound 3, methyl 4-ethyl-5-methyl-2-(2-phenyl-2 (phenylthio)acetamido)thiophene-3-carboxylate] | – | 1600 nM | – | – | 0.8 µM | only weakly selective | 39.8 nM | – |
| CC1CCN(C(NC(=O)c2ccc(C(C)(C)C)cc2)C(Cl)(Cl)Cl)CC1 (stereo not drawn) [Compound 4, 4-(tert-butyl)-N-(2,2,2-trichloro-1-(4-methylpiperidin-1 yl)ethyl)benzamide] | 80 nM | > 10000 nM | no detectable inhibition | > 10000 nM | 0.2 µM | selectively bind CB2 receptors | – | 0.251 µM |
